The source made the active and inactive calls. The rule behind the calls is not given here.

The nature of data set [1]: Induction of apoptosis in human MCF10A cells assessed as viable cells at 1 uM after 12 hrs by annexin V-FITC/propidium iodide staining-based flow cytometry method (reference value: 95.4%). In kind it is cell-based, MCF-10A. To be noted: read-out: Activity. In a few lines:
(§1)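 Cells were stained with Annexin V-FITC/PI and gated by flow cytometry into live, early apoptotic, late apoptotic and necrotic quadrants. Apoptotic fraction is early plus late, mean ± SD of three independent experiments.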
(A flow cytometer gives signals particle by particle.)

Data set [2] deals with HCT-116. The experiment in a line: Induction of apoptosis in human HCT116 cells assessed as late apoptotic cells at 1 uM after 12 hrs by annexin V-FITC/propidium iodide staining-based flow cytometry method (reference value: 5.4%). The class given is functional.
For data set [3], the system named is MCF-10A. The experiment in a line: Induction of apoptosis in human MCF10A cells assessed as early apoptotic cells at 1 uM after 12 hrs by annexin V-FITC/propidium iodide staining-based flow cytometry method (reference value: 0.20%). In kind it is cell-based. In a few lines:
as §1

Data set [4] deals with HCT-116. The experiment in a line: Induction of apoptosis in human HCT116 cells assessed as early apoptotic cells at 1 uM after 12 hrs by annexin V-FITC/propidium iodide staining-based flow cytometry method (reference value: 3.8%). In kind it is functional.
Data set [5] has as its system HCT-116. The experiment in a line: Induction of apoptosis in human HCT116 cells assessed as necrotic cells at 1 uM after 12 hrs by annexin V-FITC/propidium iodide staining-based flow cytometry method (reference value: 4.8%). The class given is functional.
Data set [6] deals with MCF-10A. The experiment in a line: Induction of apoptosis in human MCF10A cells assessed as necrotic cells at 1 uM after 12 hrs by annexin V-FITC/propidium iodide staining-based flow cytometry method (reference value: 0.57%). In kind it is cell-based. In a few lines:
as §1

Data set [7] relates to HCT-116. The experiment in a line: Induction of reactive oxygen species generation in human HCT116 cells assessed as increase in mitochondrial superoxide generation at 1 uM after 12 hrs by MitoSOX red dye-based fluorescence microscopic analysis. The class given is functional, cell-based.
Data set [8] relates to HCT-116. The experiment in a line: Induction of mitochondrial membrane depolarization in human HCT116 cells at 1 uM after 12 hrs by JC-1 staining based fluorescence microscopic analysis. The class given is functional, cell-based.
For data set [9], the system named is HCT-116. The experiment in a line: Induction of apoptosis in human HCT116 cells at 1 uM after 12 hrs by acridine orange/ethidium bromide staining-based fluorescence microscopic analysis. The class given is functional, cell-based.
Data set [10] has as its system HCT-116. The experiment in a line: Induction of apoptosis in human HCT116 cells after 12 hrs by annexin V-FITC/propidium iodide staining-based flow cytometry method. The class given is functional, cell-based.
In data set [11] the test system is MCF-10A. The experiment in a line: Induction of apoptosis in human MCF10A cells after 12 hrs by annexin V-FITC/propidium iodide staining-based flow cytometry method. In kind it is cell-based. In short, it runs like this:
as §1

Data set [12] relates to HCT-116. The experiment in a line: Induction of apoptosis in human HCT116 cells assessed as viable cells at 1 uM after 12 hrs by annexin V-FITC/propidium iodide staining-based flow cytometry method (reference value: 86.0%). In kind it is functional. Conditions: HCT-116, 12 h, read-out: Activity.

In the case of `CN[C@@H]1C[C@H]2O[C@@](C)([C@@H]1OC)n1c3ccccc3c3c4c(c5c6ccccc6n2c5c31)C(=O)NC4` [STAUROSPORINE], in data set [1], the viability at 12 h, 1 µM stood at 85.6%. In addition, the Activity was 8.4% in data set [2]; 2.18% in data set [3]; 25.6% in [4]; 3% in data set [5]; 1.22% in data set [6]; “Dose-dependent effect” in data set [10]. In data set [11], the Activity result is on record as “Dose-dependent effect”. Also, the outcome in data set [7], in [8] and in data set [9] was Active. For the same molecule, in [12], the viability at 1 µM is 63.1%.

These data come from ChEMBL document CHEMBL4325909, “Synthesis and evaluation of chalcone analogues containing a 4-oxoquinazolin-2-yl group as potential anti-tumor agents” (Eur J Med Chem, 2019).
